# Experimental data: ChEMBL document CHEMBL1139083, “Discovery of 2-iminobenzimidazoles as a new class of trypanothione reductase inhibitor by high-throughput screening” (Bioorg Med Chem Lett, 2007)
# Columns and labels:
# [1] = Inhibition of Trypanosoma brucei rhodesiense trypanothione reductase
# Procedure, shortened: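 Automated photometric TR assay adapted to 384-well format. The rate of TNB formation was followed continuously at 412 nm for 15 min at room temperature.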
# [2] = test system: Trypanosoma brucei rhodesiense; assay: Inhibition of Trypanosoma brucei rhodesiense trypanothione reductase at 25 uM
# [3] = test system: Trypanosoma brucei rhodesiense; assay: Trypanocidal activity against Trypanosoma brucei rhodesiense; assay type: functional, organism-based
# [4] = test system: HT-29; assay: Cytotoxicity against human HT29 cells; assay type: functional, cell-based
# [5] = target: T1, Glutathione reductase, mitochondrial (Homo sapiens, UniProt P00390); assay: Inhibition of human glutathione reductase
# T1 sequence (P00390 whole entry): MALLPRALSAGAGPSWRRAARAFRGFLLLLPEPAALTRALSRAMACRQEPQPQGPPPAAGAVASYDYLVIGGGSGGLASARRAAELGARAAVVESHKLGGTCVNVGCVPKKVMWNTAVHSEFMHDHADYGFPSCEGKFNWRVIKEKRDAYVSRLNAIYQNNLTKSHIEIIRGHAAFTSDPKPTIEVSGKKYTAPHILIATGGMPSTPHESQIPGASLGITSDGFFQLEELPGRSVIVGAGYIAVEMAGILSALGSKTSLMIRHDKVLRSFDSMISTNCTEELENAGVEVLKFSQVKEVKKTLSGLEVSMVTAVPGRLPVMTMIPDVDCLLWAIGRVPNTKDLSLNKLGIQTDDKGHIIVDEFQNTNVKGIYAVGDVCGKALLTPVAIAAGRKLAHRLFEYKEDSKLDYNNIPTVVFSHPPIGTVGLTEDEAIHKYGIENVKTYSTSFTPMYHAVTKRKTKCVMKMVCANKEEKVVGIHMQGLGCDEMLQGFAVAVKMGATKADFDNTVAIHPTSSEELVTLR
# Procedure, shortened: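 GR assay adapted from the TR screening protocol, using higher enzyme and G[S]₂ levels because of the higher K_m. The rate of TNB formation was recorded continuously at 412 nm over 15 min at room temperature.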
IC50 [1] [µM],Compound,other results
4,N=c1n(CCOc2ccccc2)c2ccccc2n1CCN1CCCCC1,–
8,CCN(CC)CCn1c(=N)n(CCOc2ccccc2)c2ccccc21,–
> 100,C=CCn1c(=N)n(CC(O)c2ccc(OCC)cc2)c2ccccc21 (stereo unspecified),inhibition [2]: 6%
35,Cc1ccc(C(O)Cn2c(=N)n(CCCN(C)C)c3ccccc32)cc1 (stereo unspecified),–
5,N=c1n(CCN2CCCCC2)c2ccccc2n1CC(O)COc1ccc(Cl)cc1Cl (stereo unspecified),–
4,N=c1n(CCOCCOCCn2c(=N)n(Cc3ccccc3)c3ccccc32)c2ccccc2n1Cc1ccccc1,Ki [1]: 1.9 µM; IC50 [3]: 1.3 µM; IC50 [4]: 144 µM; IC50 [5]: > 100 µM
> 100,CN1CCCC(n2c(=N)n(CCOc3ccccc3)c3ccccc32)C1 (stereo unspecified),–
9,Cc1ccc(OCC(O)Cn2c(=N)n(CCN3CCCCC3)c3ccccc32)cc1 (stereo unspecified),–
59,CCN(CC)CCn1c(=N)n(CCN(CC)CC)c2ccccc21,–
> 100,N=c1n(Cc2ccccc2)c2ccccc2n1CC(O)c1ccc(Cl)cc1 (stereo unspecified),inhibition [2]: 32%
25,CCN(CC)CCn1c(=N)n(CC(=O)c2ccc(-c3ccccc3)cc2)c2ccccc21,–
> 100,CC(=O)/N=c1/n(CCOc2ccccc2)c2ccccc2n1CCN1CCCCC1,–
29,Cc1ccc(C(O)Cn2c(=N)n(CCN(C)C)c3ccccc32)cc1 (stereo unspecified),–
19,CCN(CC)CCn1c(=N)n(CC(O)c2ccc(C)cc2)c2ccccc21 (stereo unspecified),–
7,N=c1n(CCCOc2ccccc2)c2ccccc2n1CCN1CCCCC1,–
> 100,CCCCn1c(=N)n(CC(O)c2ccc(Br)cc2)c2ccccc21 (stereo unspecified),inhibition [2]: 42%

IC50 [1] [µM],Compound,other results
10,CCN(CC)CCn1c(=N)n(CC(=O)c2ccc(Cl)c(Cl)c2)c2ccccc21,–
> 100,CCn1c(=N)n(CCOCCOCCn2c(=N)n(CC)c3ccccc32)c2ccccc21,–
10,CN(C)CCn1c(=N)n(CC(O)c2ccc(Cl)c(Cl)c2)c2ccccc21 (stereo unspecified),inhibition [2]: 92%; Ki [1]: 5.4 µM; IC50 [3]: 0.6 µM; IC50 [4]: 46 µM; IC50 [5]: > 100 µM
8,N=c1n(CCCCCOc2ccccc2)c2ccccc2n1CCN1CCCCC1,–
> 100,CC(C)(C)C(O)Cn1c(=N)n(CCN2CCCCC2)c2ccccc21 (stereo unspecified),inhibition [2]: 66%
7,CCN(CC)CCn1c(=N)n(CC(=O)c2ccc(C)cc2)c2ccccc21,inhibition [2]: 91%
> 100,C=CCn1c(=N)n(CCN(CC)CC)c2ccccc21,inhibition [2]: 31%
> 100,N=c1n(CCN2CCOCC2)c2ccccc2n1CC(O)COc1ccccc1 (stereo unspecified),–
5,N=c1n(CCN2CCCCC2)c2ccccc2n1CC(O)COc1ccccc1 (stereo unspecified),–
16,Cc1ccc(C(O)Cn2c(=N)n(CCN3CCCCC3)c3ccccc32)cc1 (stereo unspecified),–
> 100,c1ccc(OCCNc2ccccc2NCCN2CCCCC2)cc1,–
9,CCN(CC)CCn1c(=N)n(CC(O)c2ccc(Cl)c(Cl)c2)c2ccccc21 (stereo unspecified),–
24,COc1ccc(C(O)Cn2c(=N)n(CCN3CCCCC3)c3ccccc32)cc1 (stereo unspecified),inhibition [2]: 85%
> 100,Cc1ccc(OCC(O)Cn2c(=N)n(CCN3CCOCC3)c3ccccc32)cc1 (stereo unspecified),–
4,N=c1n(CCN2CCCCC2)c2ccccc2n1CC(O)c1ccc(Cl)c(Cl)c1 (stereo unspecified),Ki [1]: 3.6 µM; IC50 [3]: 0.2 µM; IC50 [4]: 9 µM; IC50 [5]: > 100 µM
